Statin myotox sup: protects C2C12 myotubes from simvastatin toxicity; ATP luminescence, 48 h; scaled: DMSO 0, geranylgeraniol control 100; rescue of ATP level, % at 7.49 µM; actives 0.78% (n = 330,000); AID 602340;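 active = mean ATP rescue above about 67%, or every replicate alone reaching that limit, limit read from the data, passing the limit was not always enough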;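 also: myotubes were challenged with 10 µM simvastatin during compound exposure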
SR-BI DiI inh: blocks mouse SR-BI lipid uptake from DiI-HDL; ldlA[mSR-BI] CHO cells, DiI-HDL uptake fluorescence, 3 h; inhibition, % at 12.5 µM; Q61009; actives 0.96% (n = 320,000);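 active = mean replicate inhibition of at least 70% and a set share of replicates each scoring 70 or more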;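 also: 0% = median of neutral control wells and 100% = median of positive control wells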
Target sequence (Q61009 whole entry, looked up): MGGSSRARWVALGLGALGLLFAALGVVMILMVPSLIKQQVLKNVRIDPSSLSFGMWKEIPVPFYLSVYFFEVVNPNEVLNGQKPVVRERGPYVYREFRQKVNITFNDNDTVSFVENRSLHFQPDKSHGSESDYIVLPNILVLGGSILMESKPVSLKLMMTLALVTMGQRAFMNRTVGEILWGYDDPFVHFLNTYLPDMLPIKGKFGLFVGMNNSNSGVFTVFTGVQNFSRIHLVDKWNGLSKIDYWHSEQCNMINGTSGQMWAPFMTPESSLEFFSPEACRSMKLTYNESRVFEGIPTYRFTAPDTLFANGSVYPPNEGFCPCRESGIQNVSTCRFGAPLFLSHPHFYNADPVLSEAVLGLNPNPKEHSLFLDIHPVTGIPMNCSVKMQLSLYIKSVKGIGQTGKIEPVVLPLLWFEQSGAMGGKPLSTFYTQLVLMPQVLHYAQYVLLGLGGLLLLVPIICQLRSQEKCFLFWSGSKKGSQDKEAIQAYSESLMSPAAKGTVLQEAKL
Vif inh: inhibitors of HIV Vif. inhibition, % at 7.49 µM. actives 0.35% (n = 340,000). HEK293T cells, Vif self-association by quenched fluorescence, imaging, 24 h. AID 602346; in the data active = inhibition above about 50%, passing the limit was not always enough
SR-BI uptake up: activators of SR-BI mediated HDL lipid uptake; activation, % at 12.5 µM; actives 0.096% (n = 320,000); CHO ldlA[mSR-BI] cells, DiI-HDL uptake fluorescence, 3 h; 100 = double the neutral-control signal;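 active = mean replicate activation of at least 60% and every replicate at or above 60%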;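 also: 0% = median plate neutral-control signal and 100% = twice that signal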
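system = CHO ldlA[mSR-BI] cells, LDL receptor-null, SR-BI overexpressing | medium = Ham's F12 with 0.5% BSA, HEPES 25 mM, pH 7.4 | probe or stimulus = DiI-HDL 10 µg/mL | compound dosing = single-point compound dose | incubation = compound exposure 3 h, 37 °C | technique = DiI fluorescence, bottom read | read-out = cell-associated DiI fluorescence as measure of HDL uptake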
* = called active by the depositor. The list is not random: actives were taken first. Their share in the collection is about 1.7%.

What do the screens show for `CCOc1cc(NC(=O)c2ccccn2)c(OCC)cc1NC(=O)c1cccc(C)c1`?
Statin myotox sup: -16; SR-BI DiI inh: 71*; Vif inh: -11; SR-BI uptake up: -71

Results for CCS(=O)(=O)N[C@H]1C=C[C@@H](CC(=O)NCc2ccc(F)cc2)O[C@H]1CO ?
Statin myotox sup: 7

Results for CC(Oc1ccc(Cl)cc1Cl)C(=O)Nc1ccc2oc(-c3ccncc3)nc2c1 (configuration not stated) ?
Statin myotox sup: -2; SR-BI DiI inh: 78*; Vif inh: -41; SR-BI uptake up: -78

How did CCNC(=O)C[C@H]1CC[C@H]2[C@H](COc3ccc(NC(=O)c4cscn4)cc3C(=O)N2C)O1 do in these assays?
Statin myotox sup: -17

Results for CC(C)(C)c1ccc(C(=O)NC(=S)Nc2nc3c(s2)CCCC3)cc1 ?
Statin myotox sup: -6; SR-BI DiI inh: 39; Vif inh: -6; SR-BI uptake up: -39

What do the screens show for `Cc1ccc(-c2c(C(=O)N/N=C/c3ccc(OC(C)C)cc3)nnn2-c2nonc2N)cc1`?
Statin myotox sup: -10; SR-BI DiI inh: 78*; Vif inh: -4; SR-BI uptake up: -78

What do the screens show for `COc1c2c(nc3occc13)C(CC=C(C)C)(OC)C(O)CC2` (configuration not stated)?
Statin myotox sup: 78*; SR-BI DiI inh: 0; Vif inh: 4; SR-BI uptake up: 1

What do the screens show for `C[C@H](CO)N1C[C@H](C)[C@H](CN(C)C(=O)Nc2ccc(C(F)(F)F)cc2)Oc2c(NS(=O)(=O)c3ccc(F)cc3)cccc2C1=O`?
Statin myotox sup: -53

What do the screens show for `CCCCOc1ccc(/C(O)=C2/C(=O)C(=O)N(Cc3cccnc3)C2c2ccncc2)c(C)c1` (configuration not stated)?
SR-BI DiI inh: 0; Vif inh: -2; SR-BI uptake up: 0

Results for C[C@@H]1CN([C@@H](C)CO)C(=O)Cc2cc(NC(=O)Nc3ccc(C(F)(F)F)cc3)ccc2O[C@@H]1CN(C)Cc1ccncc1 ?
Statin myotox sup: -91

What do the screens show for `C[C@@H]1CN([C@H](C)CO)C(=O)Cc2cc(NS(=O)(=O)c3ccc(Cl)cc3)ccc2O[C@H]1CN(C)CC1CCCCC1`?
Statin myotox sup: 124*

How did CCOC(=O)C1=C(CN2CCC(C)CC2)NC(=O)NC1c1ccc(Cl)cc1 (configuration not stated) do in these assays?
Statin myotox sup: 4; SR-BI DiI inh: 78*; Vif inh: -8; SR-BI uptake up: -78

What do the screens show for `C/C(NCc1cccnc1)=C(\C#N)C(=O)NCc1ccccc1`?
Statin myotox sup: 104*; SR-BI DiI inh: 2; Vif inh: 1; SR-BI uptake up: -2

How did C[C@H]1CN([C@@H](C)CO)C(=O)c2cc(C#CCN(C)C)cnc2O[C@@H]1CN(C)C(=O)NC1CCCC1 do in these assays?
Statin myotox sup: 58

What do the screens show for `O=C(C[C@H]1CC[C@@H](NC(=O)Nc2ccc(C(F)(F)F)cc2)[C@H](CO)O1)NCCN1CCCC1`?
Statin myotox sup: -6

How did O=C(Nc1ccc(N2CCCC2)c(Cl)c1)c1cccnc1 do in these assays?
SR-BI DiI inh: 43; Vif inh: -19; SR-BI uptake up: -43

Results for O=C(NNC1=C(C(=O)C(F)(F)F)CCC1)c1cccc(Cl)c1 ?
Statin myotox sup: -2; SR-BI DiI inh: 80*; Vif inh: -4; SR-BI uptake up: -80

What do the screens show for `CN(C(=O)c1ccc(NC(=O)Cc2ccc(NC(=O)C3CCN(C(=O)CCc4ccccc4)CC3)cc2)cc1)C1CC1`?
Statin myotox sup: 160*; SR-BI DiI inh: 63; Vif inh: 12; SR-BI uptake up: -63

Results for CCS(=O)(=O)N[C@H]1C=C[C@@H](CC(=O)N2CCCCC2)O[C@@H]1CO ?
Statin myotox sup: -2

Results for CNc1nc(N/N=C/c2cc3c(cc2[N+](=O)[O-])OCO3)nc(Nc2ccccc2)n1 ?
SR-BI DiI inh: 87*; Vif inh: -14; SR-BI uptake up: -87

Results for CCOC(=O)CC(=O)CSc1nc2ccc(C)cc2cc1C#N ?
Statin myotox sup: 23; SR-BI DiI inh: 9; Vif inh: 83*; SR-BI uptake up: -9

How did COCCn1c(=O)[nH]c(=O)c2c1nc(-c1ccc(-c3ccc(Cl)cc3[N+](=O)[O-])o1)n2Cc1ccccc1 do in these assays?
SR-BI DiI inh: 10; Vif inh: -4; SR-BI uptake up: -10

How did CC(C)NC(=O)Nc1ccc2c(c1)CC(=O)N([C@H](C)CO)C[C@H](C)[C@H](CN(C)C(=O)Nc1ccc(F)cc1)O2 do in these assays?
Statin myotox sup: 7

What do the screens show for `CCCc1cc(N2CCCC2)n2nc(C)c(-c3ccccc3)c2n1`?
Statin myotox sup: -1; SR-BI DiI inh: 78*; Vif inh: -20; SR-BI uptake up: -78

What do the screens show for `CO[C@H]1CN(C)C(=O)c2cc(NC(=O)c3cccc(F)c3)ccc2OC[C@H](C)N(CC2CC2)C[C@H]1C`?
Statin myotox sup: -4

Results for Cc1noc(C)c1NC(=O)Nc1ccc2c(c1)CC(=O)N([C@H](C)CO)C[C@H](C)[C@@H](CN(C)Cc1ccc(Oc3ccccc3)cc1)O2 ?
Statin myotox sup: 103*

How did C[C@@H]1CN([C@H](C)CO)C(=O)c2cccc(NS(=O)(=O)c3ccc(Cl)cc3)c2O[C@H]1CN(C)Cc1ccncc1 do in these assays?
Statin myotox sup: -10

What do the screens show for `C[C@H](CO)N1C[C@H](C)[C@H](CN(C)CC2CCCC2)OCc2cnnn2CCCC1=O`?
Statin myotox sup: 14

How did Cc1cccc(C(=O)NNC(=O)c2ccc(-c3ccccc3)cc2)c1 do in these assays?
SR-BI DiI inh: 80*; Vif inh: -6; SR-BI uptake up: -80

Results for Cc1noc(C)c1NC(=O)N(C)C[C@@H]1Oc2c(NC(=O)Nc3ccc4c(c3)OCO4)cccc2C(=O)N([C@H](C)CO)C[C@H]1C ?
Statin myotox sup: -4

How did C[C@@H]1CCCCO[C@@H](CN(C)Cc2ccncc2)[C@H](C)CN([C@@H](C)CO)C(=O)c2cc(NC(=O)CCCN(C)C)ccc2O1 do in these assays?
Statin myotox sup: 8

How did C[C@H]1CCCCO[C@@H](CN(C)CC2CCCCC2)[C@@H](C)CN([C@@H](C)CO)C(=O)c2cc(NC(=O)NC3CCCCC3)ccc2O1 do in these assays?
Statin myotox sup: -171

How did C[C@H]1CN([C@@H](C)CO)C(=O)c2cccc(NS(=O)(=O)c3ccc(F)cc3)c2O[C@H]1CN(C)S(=O)(=O)c1ccc(F)cc1 do in these assays?
Statin myotox sup: -14

How did COc1cccc(-c2cnc3c(NC=O)cc(-c4ccc(O)c(OC)c4)cn23)c1 do in these assays?
Statin myotox sup: -7

What do the screens show for `COc1ccc(/C=N/Nc2nc(Nc3ccccc3)nc(N3CCCCC3)n2)c(OC)c1`?
SR-BI DiI inh: 89*; Vif inh: 2; SR-BI uptake up: -89

How did COc1ccc(-c2[nH]ncc2N=Nc2cc(C)cc(C)c2)cc1 do in these assays?
SR-BI DiI inh: 84*; Vif inh: -5; SR-BI uptake up: -84
